Shown are actives, neighbours in structure and some others; about 2.1% of the full set was active somewhere.
Cardio protect = myocardial damage modulation in H9c2 cells | actives 0.63% (n = 360,000) | protection from H2O2 cell death, % at 20 µM | H9c2 cardiomyocytes, H2O2 injury protection, ATPLite, 2 h;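 active = compounds giving at least 50% protection of heart cells from peroxide-induced death in the single-dose screen, raw or plate-pattern-corrected value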;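 also: 0% = DMSO wells with peroxide and 100% = DMSO wells without peroxide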
aDG glyco act = increases alpha dystroglycan glycosylation; Pro5-aDG cells, alpha-DG glycosylation AlphaScreen (IIH6); 0% Pro5, 100% B10-LARGE cell signal; activation, % at 10 µM; actives 0.22% (n = 360,000); AID 624168;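 active = activation of at least 8% versus controls, or a plate z-score of at least 8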;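 also: Pro5 are CHO cells carrying HIG-tagged alpha-DG that lacks glycosylation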
B2AR ag = human beta-2 adrenergic receptor agonism by FAP; P07550; Am2.2-beta2AR cells, FAP receptor internalization, flow cytometry; response, % (no concentration beside the values); actives 0.43% (n = 340,000);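 active = response above a set limit, near 3 SD of response in nonfluorescent compounds, cut at about 42% in these data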
Target sequence (P07550 whole entry, looked up): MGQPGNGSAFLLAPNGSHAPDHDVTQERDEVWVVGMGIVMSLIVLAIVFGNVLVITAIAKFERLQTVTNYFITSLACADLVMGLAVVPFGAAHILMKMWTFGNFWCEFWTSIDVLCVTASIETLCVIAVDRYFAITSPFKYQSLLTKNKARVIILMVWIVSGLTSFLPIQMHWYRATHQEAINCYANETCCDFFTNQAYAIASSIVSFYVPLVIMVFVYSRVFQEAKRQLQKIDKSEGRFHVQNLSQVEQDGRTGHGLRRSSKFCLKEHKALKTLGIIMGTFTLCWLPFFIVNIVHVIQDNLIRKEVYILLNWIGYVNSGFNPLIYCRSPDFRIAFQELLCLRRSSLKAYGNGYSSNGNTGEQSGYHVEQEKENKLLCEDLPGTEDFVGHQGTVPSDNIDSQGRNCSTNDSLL
UCH37 DUB inh = human UCH37 deubiquitinating enzyme inhibition; purified proteasome/UCH37, Ub-AMC cleavage fluorescence; inhibition, % (no concentration beside the values); actives 0.33% (n = 330,000); AID 588478;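 active = mean inhibition over replicate wells above about 20%, limit read from the data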;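 also: 0% = compound-free wells with enzyme and 100% = wells lacking proteasome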
Target sequence (Q9Y5K5 whole entry, looked up): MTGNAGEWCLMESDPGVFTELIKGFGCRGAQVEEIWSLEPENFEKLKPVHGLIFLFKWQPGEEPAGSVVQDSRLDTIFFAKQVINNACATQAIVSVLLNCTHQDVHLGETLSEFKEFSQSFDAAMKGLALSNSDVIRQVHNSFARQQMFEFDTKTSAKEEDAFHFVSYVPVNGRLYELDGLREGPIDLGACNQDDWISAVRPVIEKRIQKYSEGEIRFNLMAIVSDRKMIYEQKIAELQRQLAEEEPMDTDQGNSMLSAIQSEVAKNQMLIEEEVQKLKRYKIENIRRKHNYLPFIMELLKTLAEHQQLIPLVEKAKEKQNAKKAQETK
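Material: human UCH37 enzyme supplied as purified proteasome complex. Measure: % inhibition of Ub-AMC cleavage fluorescence. Medium: pH 7.4 Tris-HCl (50 mM) with ovalbumin, ATP-MgCl2, DTT. Times: 30 min preincubation with enzyme, 25 min cleavage at room temperature. Detection: AMC fluorescence intensity at 355/460 nm.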
PfGluPho inh = PfG6PD (Plasmodium falciparum) enzyme inhibition | actives 0.78% (n = 350,000) | AID 504690 | PfGluPho enzyme, NADPH resazurin-diaphorase fluorescence | inhibition, % at 20 µM;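 active = inhibition reaching at least a set limit at 20 µM in the primary screen, cut at about 59% in these data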;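 also: 0% = DMSO wells with substrate and 100% = DMSO wells lacking glucose-6-phosphate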
HKDC1 inh = HKDC1 (human) hexokinase inhibition; Q2TB90; actives 0.16% (n = 340,000); inhibition, % at 20 µM; recombinant HKDC1, G6PDH/diaphorase resazurin coupled fluorescence;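 active = inhibition above about 35% when tested at 20 µM, limit read from the data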;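 also: plate controls were DMSO wells with enzyme for no effect and DMSO wells lacking enzyme for full effect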
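System: Recombinant HKDC1 hexokinase | Amount: HKDC1 at 5 µg/mL | Reagent: Glucose with 1 mM ATP | Doses: Single 20 µM dose | Incubation: Reaction time 90 min, room temperature, protected from light | Signal: Coupled resazurin fluorescence, excitation 525 nm, emission 613 nm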
PfG6PD confirm = confirmation of Plasmodium falciparum G6PD inhibitors. inhibition, % at 20 µM. recombinant PfGluPho, NADPH-diaphorase-resazurin fluorescence. AID 504753. actives 34% (n = 2,400). shares compounds with PfGluPho inh;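 active = inhibition of at least 50% at 20 µM in any single replicate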;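 also: 0% = DMSO with substrate and 100% = DMSO lacking glucose-6-phosphate substrate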
Diaph ctr 10uM = diaphorase inhibition or oxidation at 10 uM NADPH; shares compounds with PfGluPho inh; diaphorase-coupled resazurin reduction, fluorescence, NADPH 10 uM; inhibition, % at 20 µM; actives 39% (n = 820); AID 504862;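 active = average inhibition reaching 50% or more with the compound at 20 µM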;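 also: resorufin red fluorescence formed as diaphorase reduces resazurin using NADPH; 0% = DMSO with enzyme and 100% = DMSO without enzyme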
Diaphorase 30uM = diaphorase inhibition or oxidation at 30 uM NADPH | actives 29% (n = 820) | Diaphorase/resazurin coupled assay, resorufin fluorescence | shares compounds with PfGluPho inh | inhibition, % at 20 µM;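 active = inhibition averaging 50% or more, tested at 20 µM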;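 also: 0% = DMSO with enzyme and 100% = DMSO wells lacking diaphorase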
* hit, by the source's call; . = no result given.

SMILES	Cardio protect	aDG glyco act	B2AR ag	UCH37 DUB inh	PfGluPho inh	HKDC1 inh	PfG6PD confirm	others
CC(C)Oc1cc(F)ccc1-c1cc(C(=O)Nc2ccccc2)[nH]n1	-8	0	.	.	.	.	.
CC(=O)Oc1ccc(N(C(C)=O)S(=O)(=O)c2ccccc2)c2ccccc12	-15	6	.	.	1	.	.
O=C(COc1cccc2ccccc12)Nc1ccc(Cl)cc1C(=O)O	-3	0	6	4	75*	20	64*	Diaph ctr 10uM=60*;Diaphorase 30uM=48
Cc1c2cc[n+](CCN3CCCCC3)cc2c(C)c2c1[nH]c1ccc(O)cc12	3	0	-5	.	87*	20	12
CCc1c(C)sc(NC(=O)c2ccoc2C)c1C(N)=O	-14	0	-2	.	94*	-17	44
COC(=O)c1ccc(/C=C/c2nc3ccccc3c(=O)[nH]2)cc1	-10	0	2	-79	-3	3	.
COc1ccccc1-n1c(=S)[nH]c2c(sc(=S)n2-c2ccccc2C)c1=O	-4	0	-3	2	72*	-2	23
O=C(CN1CCN(c2ccc(O)cc2)CC1)Nc1ccc(S(=O)(=O)N2CCCC2)cc1	7	0	5	1	60*	4	31
COc1ccc(O)c(/C=c2/sc3nc4cc(C)c(C)cc4n3c2=O)c1	5	0	-5	.	68*	6	33
COc1ccccc1-n1c(=S)[nH]c2c(sc(=S)n2-c2ccccc2)c1=O	-2	0	3	7	63*	-6	12
O=S(=O)(c1ccccc1)c1ccc(NCc2ccco2)cc1	-10	0	11	1	-16	5	.
CC(C)C1=CC(=NS(=O)(=O)c2cccc([N+](=O)[O-])c2)C=C(C(C)C)C1=O	0	0	3	3	78*	17	0
Cc1ccc(C(=O)NN=Cc2ccc(OC(=O)c3cccc(F)c3)cc2)cn1	.	.	.	1	.	.	.
CN1CCN(c2nc(-c3cccnc3)nc3ccccc23)CC1	1	0	-17	-173	-5	-2	.
COc1ccc(OC)c(C2CC(=O)N3CN(c4ccc(C)c(Cl)c4)CSC3=C2C#N)c1 (stereo not drawn)	-8	0	-8	4	78*	3	14
COC(=O)NN=Cc1ccc(OC/C=C/c2ccccc2)c(OC)c1	.	.	.	3	.	.	.
Cn1c(=O)c2c([nH]c(=S)n2Cc2ccc(Cl)cc2)n(C)c1=O	-1	0	-3	6	62*	-5	25
CCOC(=O)C(C)Sc1nc(-c2cccs2)ccc1C#N (stereo not drawn)	-9	0	4	-73	78*	-1	2
O=C(O)c1cc([N+](=O)[O-])ccc1Nc1ccccc1	6	0	2	14	8	-7	.
O=C(O)c1ccccc1C=NNc1ccc(S(=O)(=O)N2CCCC2)cc1[N+](=O)[O-]	.	.	.	14	.	.	.
Cc1onc(-c2ccccc2)c1C(=O)N/N=C/c1ccccc1OC(C)C	-8	0	-6	.	117*	6	85*	Diaph ctr 10uM=76*;Diaphorase 30uM=50*
COc1ccc(Nc2ccc3c(c2)=NC2(CCCCC2)[N+]=3[O-])cc1	-4	0	2	19	78*	24	14
O=C(Oc1ccc(C=NNc2nc(N3CCCCC3)nc(N3CCCCC3)n2)cc1)c1ccco1	.	.	.	1	.	.	.
O=S(=O)(c1ccccc1F)N1CCN(c2nc(-c3cccnc3)nc3ccccc23)CC1	47	0	12	3	10	1	.
COc1ccc(C2C(C#N)=C(C)NC3=C2C(=O)c2ccccc23)cc1 (stereo not drawn)	15	0	-6	9	0	-11	.
SMILES	Cardio protect	aDG glyco act	B2AR ag	UCH37 DUB inh	PfGluPho inh	HKDC1 inh	PfG6PD confirm	others
CCOc1ccccc1C=NNC(=O)CCCCC(=O)NN=Cc1ccccc1OCC	3	0	-5	4	125*	-3	78*	Diaph ctr 10uM=41;Diaphorase 30uM=54*
Cc1ccc(S(=O)(=O)NN=Cc2ccccc2O)cc1	.	.	.	8	.	.	.
O=C(Nc1ccc(C(O)(C(F)(F)F)C(F)(F)F)cc1)c1ccc(Cl)c([N+](=O)[O-])c1	-21	0	38	2	63*	7	-10
Cc1ccn2c(Cc3ccccc3)c(-c3ccc(F)cc3)nc2c1	-18	0	.	.	77*	.	10
CCOC(=O)c1ccc(N2CSC3=C(C#N)C(c4ccc(OC)cc4OC)CC(=O)N3C2)cc1 (stereo not drawn)	-16	0	3	4	54	3	.
CC(C)C(=O)N(c1ccc2oc(=O)sc2c1)S(=O)(=O)c1cccs1	37	0	2	6	-8	-31	.
COc1ccc(C(=O)NC(=S)NNC(=O)c2cnccn2)cc1OC	13	0	8	15	11	-26	.
O=[N+]([O-])c1ccc2c(c1N1CCCCC1)=NC1(CCCCC1)[N+]=2[O-]	2	0	12	10	23	31	.
CC(CCC(=O)O)C1CCC2C3CCC4C[C@H](O)CCC4(C)C3CC(=O)C12C (stereo partly drawn)	6	0	12	4	-22	0	.
Cc1nnsc1-c1onc(C)c1C(=O)ON=Cc1ccc(Cl)cc1	.	.	.	7	.	.	.
CCOCCCNC(=O)/C(C#N)=C/c1ccc([N+](=O)[O-])o1	-26	0	5	-40	84*	15	74*	Diaph ctr 10uM=63*;Diaphorase 30uM=71*
COc1cc(C=NNC(=O)C2COc3ccccc3O2)cc(OC)c1OC (stereo not drawn)	.	.	.	-1	.	.	.
CCOC(=O)C(C#N)=NNc1ccc(S(=O)(=O)N2CCc3ccccc32)cc1	.	.	.	5	.	.	.
COCCNC(=O)CCSc1nc(-c2ccc(OC)cc2)cc(C(F)(F)F)n1	4	0	9	-23	2	7	.
Clc1ccccc1OCc1nnc(-c2ccccc2Br)o1	-16	0	-9	6	11	-4	.
CSc1ccccc1C(=O)OCC(=O)N1CCCCCC1	-3	0	-4	2	-5	-4	.
O=C1C=CC(=O)N1CCNc1ncc(C(F)(F)F)cc1Cl	-25	-1	69*	1	79*	-7	66*	Diaph ctr 10uM=-5;Diaphorase 30uM=-11
Clc1ccc2nc(SCc3nnc(-c4ccccc4)o3)[nH]c2c1	2	0	-10	1	113*	8	44
O=C(NCCc1ccccc1)C1CCCN1C(=O)NCc1ccccc1 (stereo not drawn)	1	0	0	-1	-2	-6	.
O=C(N/N=C/c1cccc([N+](=O)[O-])c1)c1ccccc1-n1cccc1	-6	0	0	.	63*	-10	44
O=C(NN=Cc1ccc(OC(F)F)cc1)c1ccc(CSc2nc3ccccc3[nH]2)cc1	.	.	.	2	.	.	.

Screening data as filed in PubChem.
